ChEMBL document CHEMBL1123789, “Synthesis of beta-carboline-benzodiazepine hybrid molecules: use of the known structural requirements for benzodiazepine and beta-carboline binding in designing a novel, high-affinity ligand for the benzodiazepine receptor” (J Med Chem, 1987)

Assays:
[1] = target: T1, GABA-A receptor; anion channel (Mus musculus) (UniProt Q8BHJ7+P26048+Q8QZW7+P50571+Q9R0Y8+P22723+A2AMW3+P62812+Q9JLF1+P26049+P22933+Q9D6F4+P63080+P27681+P16305); assay: In vivo displacement of [3H]flunitrazepam to GABA-A benzodiazepine receptor of mouse cortex at 10 mg/kg, 10 min; type: organism-based; design: dose 10 mg/kg
Procedure, shortened: (§1)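 Male Swiss mice received [3H]flunitrazepam 200 µCi/kg iv via tail vein. Test compound, 10 mg/kg suspended in Tween 80, was given 10 min later and 10 min before decapitation. Cerebellum, cortex and hippocampus were homogenized in cold 50 mM Tris-HCl pH 7.4. Crude homogenate (12 mg wet tissue) was filtered on GF/B and counted, as pCi/mg wet tissue.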

[2] = target: T1, GABA-A receptor; anion channel (Mus musculus); assay: In vivo total binding of [3H]flunitrazepam (200uCi/kg, 20 min) to GABA-A benzodiazepine receptor of mouse cortex; type: organism-based
Procedure, shortened: (§2)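 Male Swiss mice received [3H]flunitrazepam 200 µCi/kg in saline via tail vein, 20 min before decapitation. Cerebellum, cortex and hippocampus were dissected on ice and homogenized in ice-cold 50 mM Tris-HCl pH 7.4. Two 600-µL aliquots (12 mg wet tissue) were filtered on GF/B, washed twice and counted. Results given as pCi/mg wet tissue.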

[3] = target: GABA-A receptor; anion channel; assay: Displacement of [3H]flunitrazepam from GABA-A benzodiazepine receptor of rat cerebral cortex membrane; type: tissue-based
Procedure, shortened: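 Rat cerebral cortex homogenised in ice-cold 50 mM Tris-HCl pH 7.4, washed by centrifugation, frozen at -20 °C ≥24 h. Filtration on glass fibre, scintillation counting, duplicates; IC50 by Hofstee analysis.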

[4] = target: T1, GABA-A receptor; anion channel (Mus musculus); assay: In vivo displacement of [3H]flunitrazepam to GABA-A benzodiazepine receptor of mouse cerebellum at 10 mg/kg, 10 min; type: organism-based; design: dose 10 mg/kg; procedure, shortened: as §1
[5] = target: T1, GABA-A receptor; anion channel (Mus musculus); assay: In vivo total binding of [3H]flunitrazepam (200uCi/kg, 20 min) to GABA-A benzodiazepine receptor of mouse cerebellum; type: organism-based; procedure, shortened: as §2
[6] = target: T1, GABA-A receptor; anion channel (Mus musculus); assay: In vivo binding of [3H]flunitrazepam to GABA-A benzodiazepine receptor of mouse hippocampus after maximal Diazepam (10 mg/kg, 40 min); type: organism-based
Procedure, shortened: (§3)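 Nonspecific in vivo binding. Diazepam 10 mg/kg was given to male Swiss mice 40 min before iv [3H]flunitrazepam (200 µCi/kg) and 60 min before decapitation. Cerebellum, cortex and hippocampus were homogenized in cold 50 mM Tris-HCl pH 7.4. Crude homogenate (12 mg wet tissue) was filtered on GF/B and counted, as pCi/mg wet tissue.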

[7] = target: T1, GABA-A receptor; anion channel (Mus musculus); assay: In vivo binding of [3H]flunitrazepam to GABA-A benzodiazepine receptor of mouse cerebellum after maximal Diazepam (10mg/kg, 40 min); type: organism-based; procedure, shortened: as §3
[8] = target: T1, GABA-A receptor; anion channel (Mus musculus); assay: In vivo displacement of [3H]flunitrazepam to GABA-A benzodiazepine receptor of mouse hippocampus at 10 mg/kg, 10 min; type: organism-based; design: dose 10 mg/kg; procedure, shortened: as §1
[9] = target: T1, GABA-A receptor; anion channel (Mus musculus); assay: In vivo binding of [3H]flunitrazepam to GABA-A benzodiazepine receptor of mouse cortex after maximal Diazepam (10 mg/kg, 40 min); type: organism-based; procedure, shortened: as §3
[10] = target: T1, GABA-A receptor; anion channel (Mus musculus); assay: In vivo total binding of [3H]flunitrazepam (200uCi/kg, 20 min) to GABA-A benzodiazepine receptor of mouse hippocampus; type: organism-based; procedure, shortened: as §2
[11] = target: GABA-A receptor; anion channel; assay: Displacement of [3H]beta-CCE from GABA-A benzodiazepine receptor of rat cerebral cortex membranes; type: cell membranes, Membrane
Procedure, shortened: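 Rat cerebral cortex membranes, washed in 50 mM Tris-HCl pH 7.4, stored at −20 °C for at least 24 h. 60 µg protein incubated 60 min at 0 °C with 0.4 nM [3H]-β-CCE (final) and test compound from 5×10^-10 to 10^-5 M. Nonspecific binding was defined with 1 µM unlabeled β-CCE. Bound ligand collected by GF/B filtration and counted by scintillation. Duplicates; IC50 from Hofstee analysis.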

Compound	IC50 [3] [nM]	IC50 [11] [nM]	also measured
O=c1[nH]c2ccccc2c(=O)n2cc3nc4ccccc4c-3cc12	23	47	Total binding [1]: 88 pCi mg-1; Total binding [2]: 85 pCi mg-1; Total binding [4]: 78.8 pCi mg-1; Total binding [5]: 71.2 pCi mg-1; Binding [6]: 25.6 pCi mg-1; Binding [7]: 24.1 pCi mg-1; Total binding [8]: 96.8 pCi mg-1; Binding [9]: 26.7 pCi mg-1; Total binding [10]: 95.5 pCi mg-1
CCOC(=O)C1=CC2c3ccccc3NC2C=N1 (stereo unspecified)	2.5	6	–
O=C1Nc2ccccc2Cn2cc3nc4ccccc4c-3cc21	6000	2000	–
CN1C(=O)CN=C(c2ccccc2F)c2cc([N+](=O)[O-])ccc21 [FLUNITRAZEPAM]	3	8	–
O=C1Nc2ccccc2CN2Cc3[nH]c4ccccc4c3CC12 (stereo unspecified)	> 100000	> 100000	–
O=C1Nc2ccccc2C(=O)N2Cc3[nH]c4ccccc4c3CC12 (stereo unspecified)	> 100000	> 100000	–
